Experimental data as given in ChEMBL document CHEMBL4350999, “Enhanced tumor retention of NTSR1-targeted agents by employing a hydrophilic cysteine cathepsin inhibitor” (Eur J Med Chem, 2019).
Activity calls are given as the source filed them. No cut-off for these calls is given here.

How the values were obtained:
Procathepsin L = Procathepsin L (Homo sapiens, UniProt P07711); assay: Binding affinity to cathepsin L in human HT-29 cells assessed as intracellular adduct formation at 0.74 MBq incubated for 4 hrs using 177Lu labelled compound by SDS-PAGE analysis; format: cell-based; parameters: dose or concentration left out as unconfirmed
Chain of Procathepsin L (P07711 114-333 limits assumed): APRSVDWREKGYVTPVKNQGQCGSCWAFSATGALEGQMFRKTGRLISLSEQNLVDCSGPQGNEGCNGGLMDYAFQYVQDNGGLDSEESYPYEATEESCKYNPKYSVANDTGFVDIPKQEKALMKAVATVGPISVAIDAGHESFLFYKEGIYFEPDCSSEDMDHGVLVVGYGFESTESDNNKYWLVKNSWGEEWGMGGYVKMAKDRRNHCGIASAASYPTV
Procedure, shortened: (§1)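 HT-29 cells (1 × 10^6/well) incubated 4 h at 37 °C with 177Lu conjugate (20 μCi, 0.74 MBq) in 1 mL medium, with or without E-64 (10 μM) or NTSR1 peptide N1 (20 μM). Cells washed and refed; at set times cells pooled, RIPA-lysed with protease inhibitor. Lysates heated 85 °C 2 min, run on 16% tris-glycine SDS-PAGE, and phosphor autoradiography taken after 72 h exposure.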

[1] = Drug internalization in human HT-29 cells assessed as efflux fraction measured at 2 hrs using 177Lu labelled compound by gamma counter method; format: ADME, cell-based; settings: ht-29, 2 h
Procedure, shortened: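 HT-29 cells (~1 × 10^6) loaded 2 h at 37 °C with 177Lu conjugate (100,000 cpm), washed, then given fresh medium. Medium collected and replaced at 1, 2, 4, 8, 24 h and gamma-counted; cells lysed in 10% SDS at 24 h. Efflux expressed as % of total internalized activity (effluxed + cell-retained); n = 3.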

[2] = Drug retention in kidney of mouse xenografted with human HT-29 cells assessed as tissue-conjugate adduct formation at 29.6 MBq measured after 72 hrs using 177Lu labelled compound by SDS-PAGE analysis; format: ADME, tissue-based; settings: in vivo
Procedure, shortened: (§2)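 HT-29 xenograft mice given 800 μCi (29.6 MBq) 177Lu conjugate i.v. and killed at 72 h. Tumor, liver and kidney homogenized in RIPA with protease inhibitor and supernatants run on SDS-PAGE autoradiography. Other supernatant aliquots filtered through 10 kDa MWCO devices to give the % macromolecule-associated radioactivity; n = 3.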

Cathepsin B = Cathepsin B (Homo sapiens, UniProt P07858); assay: Binding affinity to cathepsin B in human HT-29 cells assessed as intracellular adduct formation at 0.74 MBq incubated for 4 hrs using 177Lu labelled compound by SDS-PAGE analysis; format: cell-based; parameters: dose or concentration left out as unconfirmed; procedure, shortened: as §1
[3] = Drug retention in liver of mouse xenografted with human HT-29 cells assessed as tissue-conjugate adduct formation at 29.6 MBq measured after 72 hrs using 177Lu labelled compound by SDS-PAGE analysis; format: ADME, tissue-based; settings: in vivo; procedure, shortened: as §2
[4] = Stability of 177Lu labelled compound in human serum assessed as parent compound remaining at 37 degC after 24 hrs by RP-HPLC analysis; format: ADME, cell-free; settings: read-out: Stability
Procedure, shortened: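 Radioconjugate (1.5 mCi, 55.5 MBq) was incubated in 300 μL human serum at 37 °C. At 1, 3 and 24 h, acetonitrile was added and samples were spun at 12,000×g for 5 min. Supernatant was dried under nitrogen, reconstituted in water and analyzed by radio-HPLC.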

[5] = Ratio of drug uptake in SCID mouse xenograted with human HT-29 cells assessed as tumour retention to drug uptake in liver of SCID mouse xenografted with human HT-29 cells measured after 72 hrs using 177Lu labelled compound; format: ADME, tissue-based, Tumor/Liver
Procedure, shortened: (§3)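 Female SCID mice (5 weeks old) received s.c. flank HT-29 cells (5 × 10^6 in Matrigel). At ~80 mm3, two weeks later, mice were randomized and given 10 μCi (0.37 MBq) of purified 177Lu conjugate i.v. by tail vein. Mice were killed at 4, 24 or 72 h. Tissues were weighed and gamma counted as %ID/g, mean ± SD, n = 5. Tumor-to-tissue ratios were calculated.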

[6] = Ratio of drug uptake in SCID mouse xenograted with human HT-29 cells assessed as tumour retention to drug uptake in large intestine of SCID mouse xenografted with human HT-29 cells measured after 24 hrs using 177Lu labelled compound; format: ADME, tissue-based, Tumor/Large intestine; procedure, shortened: as §3
[7] = Ratio of drug uptake in SCID mouse xenograted with human HT-29 cells assessed as tumour retention to drug uptake in lung of SCID mouse xenografted with human HT-29 cells measured after 4 hrs using 177Lu labelled compound; format: ADME, tissue-based, Tumor/Lung; procedure, shortened: as §3
[8] = Ratio of drug uptake in SCID mouse xenograted with human HT-29 cells assessed as tumour retention to drug uptake in spleen of SCID mouse xenografted with human HT-29 cells measured after 24 hrs using 177Lu labelled compound; format: ADME, tissue-based, Tumor/Spleen; procedure, shortened: as §3
[9] = Ratio of drug uptake in SCID mouse xenograted with human HT-29 cells assessed as tumour retention to drug uptake in small intestine of SCID mouse xenografted with human HT-29 cells measured after 24 hrs using 177Lu labelled compound; format: ADME, tissue-based, Tumor/Small intestine; procedure, shortened: as §3
[10] = Ratio of drug uptake in SCID mouse xenograted with human HT-29 cells assessed as tumour retention to drug uptake in spleen of SCID mouse xenografted with human HT-29 cells measured after 72 hrs using 177Lu labelled compound; format: ADME, tissue-based, Tumor/Spleen; procedure, shortened: as §3
[11] = Ratio of drug uptake in SCID mouse xenograted with human HT-29 cells assessed as tumour retention to drug uptake in liver of SCID mouse xenografted with human HT-29 cells measured after 24 hrs using 177Lu labelled compound; format: ADME, tissue-based, Tumor/Liver; procedure, shortened: as §3
[12] = Ratio of drug uptake in SCID mouse xenograted with human HT-29 cells assessed as tumour retention to drug uptake in muscle of SCID mouse xenografted with human HT-29 cells measured after 72 hrs using 177Lu labelled compound; format: ADME, tissue-based, Tumor/Muscle; procedure, shortened: as §3
[13] = Ratio of drug uptake in SCID mouse xenograted with human HT-29 cells assessed as tumour retention to drug uptake in small intestine of SCID mouse xenografted with human HT-29 cells measured after 72 hrs using 177Lu labelled compound; format: ADME, tissue-based, Tumor/Small intestine; procedure, shortened: as §3
[14] = Ratio of drug uptake in SCID mouse xenograted with human HT-29 cells assessed as tumour retention to drug uptake in small intestine of SCID mouse xenografted with human HT-29 cells measured after 4 hrs using 177Lu labelled compound; format: ADME, tissue-based, Tumor/Small intestine; procedure, shortened: as §3
[15] = Ratio of drug uptake in SCID mouse xenograted with human HT-29 cells assessed as tumour retention to drug uptake in blood of SCID mouse xenografted with human HT-29 cells measured after 24 hrs using 177Lu labelled compound; format: ADME, tissue-based, Tumor/Blood; procedure, shortened: as §3
[16] = Ratio of drug uptake in SCID mouse xenograted with human HT-29 cells assessed as tumour retention to drug uptake in blood of SCID mouse xenografted with human HT-29 cells measured after 4 hrs using 177Lu labelled compound; format: ADME, tissue-based, Tumor/Blood; procedure, shortened: as §3
[17] = Ratio of drug uptake in SCID mouse xenograted with human HT-29 cells assessed as tumour retention to drug uptake in large intestine of SCID mouse xenografted with human HT-29 cells measured after 4 hrs using 177Lu labelled compound; format: ADME, tissue-based, Tumor/Large intestine; procedure, shortened: as §3
[18] = Ratio of drug uptake in SCID mouse xenograted with human HT-29 cells assessed as tumour retention to drug uptake in kidney of SCID mouse xenografted with human HT-29 cells measured after 72 hrs using 177Lu labelled compound; format: ADME, tissue-based, Tumor/Kidney; procedure, shortened: as §3
[19] = Ratio of drug uptake in SCID mouse xenograted with human HT-29 cells assessed as tumour retention to drug uptake in pancreas of SCID mouse xenografted with human HT-29 cells measured after 72 hrs using 177Lu labelled compound; format: ADME, tissue-based, Tumor/Pancreas; procedure, shortened: as §3
[20] = Ratio of drug uptake in SCID mouse xenograted with human HT-29 cells assessed as tumour retention to drug uptake in large intestine of SCID mouse xenografted with human HT-29 cells measured after 72 hrs using 177Lu labelled compound; format: ADME, tissue-based, Tumor/Large intestine; procedure, shortened: as §3

SMILES	Activity (Procathepsin L)	Drug uptake [1] [%]	Drug uptake [2]	Activity (Cathepsin B)	Drug uptake [3]	remaining at 24 h [4] [%]	Ratio [5]	Ratio [6]	Ratio [7]	Ratio [8]	Ratio [9]	Ratio [10]	Ratio [11]	Ratio [12]	Ratio [13]	Ratio [14]	Kp at 24 h [15]	Kp at 4 h [16]	Ratio [17]	Ratio [18]	also measured
Cc1cc(O)cc(C)c1C[C@H](NC(=O)[C@@H]1CCCN1C(=O)[C@H](CCCNC(=N)N)NC(=O)[C@H](CCCNC(=N)N)N(C)C(=O)[C@@H]1CCCN1C(=O)[C@H](CCCCN)NC(=O)[C@@H](CO)NC(=O)[C@@H](CO)NC(=O)[C@@H](CO)NC(=O)[C@H](Cc1cn(CCNC(=O)[C@H](CCCNC(=N)N)NC(=O)[C@H](CC(C)C)NC(=O)CCC(=O)O)nn1)NC(=O)CN1CCN(CC(=O)O)CCN(CC(=O)O)CCN(CC(=O)O)CC1)C(=O)N[C@H](C(=O)N[C@@H](CC(C)C)C(=O)O)C(C)(C)C	inactive	32.3	Not Active	inactive	Not Active	49.5															
Cc1cc(O)cc(C)c1C[C@H](NC(=O)[C@@H]1CCCN1C(=O)[C@H](CCCNC(=N)N)NC(=O)[C@H](CCCNC(=N)N)N(C)C(=O)[C@@H]1CCCN1C(=O)[C@H](CCCCN)NC(=O)[C@@H](CO)NC(=O)[C@@H](CO)NC(=O)[C@@H](CO)NC(=O)[C@H](Cc1cn(CCNC(=O)[C@H](CCCNC(=N)N)NC(=O)[C@H](CC(C)C)NC(=O)C2OC2C(=O)O)nn1)NC(=O)CN1CCN(CC(=O)O)CCN(CC(=O)O)CCN(CC(=O)O)CC1)C(=O)N[C@H](C(=O)N[C@@H](CC(C)C)C(=O)O)C(C)(C)C (some centres undefined)	Active	27.3	Active	Active	Active	36.9	5.9	6	12.3	4	2	2.4	8.5	153	1.7	1.85	422	337	5.7	0.09	Ratio [19]: 30; Ratio [20]: 5.5
Cc1cc(C)c(C(=O)OCC(=O)[C@H](CCCCNC(=O)CNC(=O)[C@@H](CO)NC(=O)[C@@H](CO)NC(=O)[C@@H](CO)NC(=O)Cn2cc(C[C@H](NC(=O)CN3CCN(CC(=O)O)CCN(CC(=O)O)CCN(CC(=O)O)CC3)C(=O)N[C@H](CO)C(=O)N[C@H](CO)C(=O)N[C@H](CO)C(=O)N[C@@H](CCCCN)C(=O)N3CCC[C@H]3C(=O)N(C)[C@@H](CCCNC(=N)N)C(=O)N[C@@H](CCCNC(=N)N)C(=O)N3CCC[C@H]3C(=O)N[C@@H](Cc3c(C)cc(O)cc3C)C(=O)N[C@H](C(=O)N[C@@H](CC(C)C)C(=O)O)C(C)(C)C)nn2)NC(=O)[C@H](Cc2ccccc2)NC(=O)OCc2ccccc2)c(C)c1							0.6	5	1.9	0.7	2	0.28	0.5	16	0.9	1.3	69	6.5	2.7	0.09	Ratio [19]: 6.5; Ratio [20]: 1.9
